Calls of active or inactive are those of the source. The calls are words filed in the database; no cut-off is given here.
Experiments:
[1] = molecular target: GABA-A receptor; anion channel; experiment: (§1) Displacement of [3H]flunitrazepam from GABA-A benzodiazepine receptor of rat cortical membranes; format: cell membranes, Membrane
Procedure, shortened: (§2)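 Rat membranes incubated 60 min at 4 °C with [3H]flunitrazepam, 50 µg membrane protein and graded test drug in 200 µL containing NaCl, 10 mM Hepes/Tris pH 7.4 and 1 mM MgCl2; bound ligand separated by rapid filtration on GF/B; mean affinity, SE ≤10% of mean.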

[2] = molecular target: T1, GABA-A receptor; anion channel (Rattus norvegicus) (UniProt O09028+P15431+P18506+P18508+P19969+P20236+P23574+P23576+P28471+P28473+P30191+P62813+P63079+P63138+Q91ZM7+Q9ES14); experiment: Inhibition of [35S]TBPS binding to GABA-A Benzodiazepine receptor of rat brain membranes; format: cell membranes; settings: Membrane
[3] = molecular target: T2, GABA-A receptor; alpha-1/beta-2/gamma-2 (Homo sapiens) (UniProt P14867+P47870+P18507); experiment: (§3) In vitro GABA-mediated chloride current in A293 cells expressing GABA-A benzodiazepine receptor alpha-1-beta-2-gamma-2 subunits at 5 uM; format: functional, cell-based; settings: HEK293
Rattus norvegicus [4] = experiment: In vivo efficacy evaluated for ability to antagonize metrazole induced clonic convulsions in rat after ip injection; format: functional
Mus musculus [5] = experiment: In vivo efficacy was evaluated for their ability to antagonize metrazole induced clonic convulsants in rat after ip injection.
Mus musculus [6] = experiment: In vivo efficacy is evaluated by percent control of cerebellar GMP content in CF1 mice and result is expressed as crebrellar GMP levels in (drug+stress) treated mice and mice under stress.; format: functional
Procedure, shortened: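 Male CF-1 mice dosed orally in vehicle 122 (controls get vehicle, 1 mL/100 g), then given electric footshock stress. Killed 30 min after dosing. Cerebellum homogenized in 10 volumes of 1% perchloric acid, kept 30 min on ice, boiled 5 min, spun 17000g for 20 min. cGMP measured by radioimmunoassay. Expressed as % of the (drug + stress)/stress response versus vehicle-shock controls.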

Mus musculus [7] = organism: Mus musculus; experiment: Compound was evaluated for their ability to antagonize the muscle relaxation effects of benzodiazepine full agonist, triazolam.
[8] = molecular target: T1, GABA-A receptor; anion channel (Rattus norvegicus); experiment: as §1; format: cell membranes; design: concentration or dose not given beside the values; settings: Membrane, concentration not given here; procedure, shortened: as §2
[9] = molecular target: T1, GABA-A receptor; anion channel (Rattus norvegicus); experiment: Shift in [35S]TBPS binding to GABA-A Benzodiazepine receptor of rat brain membrane
Mus musculus [10] = organism: Mus musculus; experiment: Ability to antagonize the muscle relaxation effect in mice caused by a benzodiazepine full agonist, triazolam.; format: functional
Procedure, shortened: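 Muscle relaxation induced by triazolam; test compound and triazolam given separately, traction scored 30 min after dosing; ED50 for blocking the relaxant effect.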

Mus musculus [11] = experiment: In vivo efficacy is evaluated by percent control of cerebellar GMP levels in (drug+stress) treated mice/mice under stress; format: functional; design: concentration or dose not given beside the values
Procedure, shortened: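 Male CF-1 mice given drug orally in vehicle 122 before electric footshock stress, controls given vehicle (1 mL/100 g); killed 30 min after treatment; cerebellum homogenized in 1% perchloric acid, iced 30 min, boiled 5 min, spun 17000g 20 min; supernatant cGMP by radioimmunoassay, expressed as % of stress control.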

Mus musculus [12] = experiment: In vivo acute electroshock physical dependence activity in mice; Not active.; format: functional, organism-based
Rattus norvegicus [13] = experiment: Mean number of shocks produced by CDPZ in rats at a dose of 12 mg/kg was determined by vogel's punished licking assay; format: functional
Procedure, shortened: (§4)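 Vogel punished licking test in rats; number of shocks accepted recorded per dose group (n 6–10); each dose compared with the 0 mg/kg group of the same experiment by Wilcoxon rank sum test.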

Rattus norvegicus [14] = experiment: Mean number of shocks produced by the compound in rats at a dose of 0 mg/kg was determined by vogel's punished licking assay; format: functional; procedure, shortened: as §4
Rattus norvegicus [15] = experiment: Mean number of shocks produced by the compound in rats at a dose of 0.3 mg/kg was determined by vogel's punished licking assay; format: functional; procedure, shortened: as §4
Rattus norvegicus [16] = experiment: Mean number of shocks produced by the compound in rats at a dose of 1 mg/kg was determined by vogel's punished licking assay; format: functional; procedure, shortened: as §4
Rattus norvegicus [17] = experiment: Mean number of shocks produced by the compound in rats at a dose of 10 mg/kg was determined by vogel's punished licking assay; format: functional; procedure, shortened: as §4
Rattus norvegicus [18] = experiment: Mean number of shocks produced by the compound in rats at a dose of 3 mg/kg was determined by vogel's punished licking assay; format: functional; procedure, shortened: as §4
[19] = molecular target: T2, GABA-A receptor; alpha-1/beta-2/gamma-2 (Homo sapiens); experiment: as §3; format: functional, cell-based; settings: HEK293; remark: listed apart in the source
[20] = molecular target: T1, GABA-A receptor; anion channel (Rattus norvegicus); settings: Membrane
Mus musculus [21] = experiment: In vivo acute electroshock physical dependence activity in mice; Active; format: functional, organism-based
[22] = molecular target: GABA A receptor alpha-3/beta-2/gamma-2 (Homo sapiens) (UniProt P47870+P18507+P34903); experiment: In vitro GABA-mediated chloride current in A293 cells expressing GABA-A benzodiazepine receptor alpha-3-beta-2-gamma-2 subunits at 5 uM; format: functional, cell-based; settings: HEK293

SMILES	Ki [1]	Change in Cl- current [3]	ED50 (Rattus norvegicus [4])	inhibition [8]	Shift [9]	ED50 (Mus musculus [10])	Control (Mus musculus [11])	Acute electroshock activity (Mus musculus [21])	Change in Cl- current [22]	also measured
CC(C)(C)OC(=O)c1ncn2c1CN(C(=O)N1CCOCC1)c1ccccc1-2	2.47 nM	0.14	> 50 mg/kg							Shift [2]: 0
CN1C(=O)CN=C(c2ccccc2)c2cc(Cl)ccc21 [DIAZEPAM]										ED50 (Mus musculus [5]): 0.5 mg/kg; Control (Mus musculus [6]): 0.44%; ED50 (Mus musculus [7]): > 30 mg/kg
CC(C)N1[C@H](C)CN(C(=O)N2Cc3c(C(=O)OC(C)(C)C)ncn3-c3ccc(Cl)cc32)C[C@@H]1C	5.16 nM	-0.32	35.3 mg/kg	85%	-0.97	> 30 mg/kg	52%			Acute electroshock activity (Mus musculus [12]): inactive; Mean no. of shocks (Rattus norvegicus [13]): 26; Mean no. of shocks (Rattus norvegicus [14]): 6.6; Mean no. of shocks (Rattus norvegicus [15]): 6.3; Mean no. of shocks (Rattus norvegicus [16]): 5.3; Mean no. of shocks (Rattus norvegicus [17]): <3.4; Mean no. of shocks (Rattus norvegicus [18]): 5; Change in Cl- current [19]: 0.9
CN(C)C(=O)N1Cc2c(C(=O)OC(C)(C)C)ncn2-c2ccc(Cl)cc21	5.56 nM	0.35	10.5 mg/kg							Shift [2]: 0.51
CC(C)n1c(=O)c2c(-c3noc(C4CC4)n3)ncn2c2ccccc21 [PANADIPLON]		0.04	1.6 mg/kg			1.7 mg/kg	87%			Acute electroshock activity (Mus musculus [12]): inactive; Shift [20]: 0.06
CC(C)(C)OC(=O)c1ncn2c1CN(C(=O)N1CCN(C(C)(C)C)CC1)c1cc(Cl)ccc1-2	20.9 nM	0.12	50 mg/kg	62%		> 30 mg/kg		Active		Shift [2]: -0.03
C[C@H]1NCCN(C(=O)N2Cc3c(C(=O)OC(C)(C)C)ncn3-c3ccc(Cl)cc32)[C@H]1C	2.34 nM	0	0.7 mg/kg	78%	0.27	> 30 mg/kg	70%	Active		Change in Cl- current [19]: 0.7
CC1CN(C)CC(C)N1C(=O)N1Cc2c(C(=O)OC(C)(C)C)ncn2-c2ccc(Cl)cc21 (configuration not stated)	90.2 nM	1.71	6.2 mg/kg	32%	1.02	> 30 mg/kg	100%		0.69	Acute electroshock activity (Mus musculus [12]): inactive
Cc1ccc2c(c1)N(C(=O)N1C[C@@H](C)N(C)[C@@H](C)C1)Cc1c(C(=O)OC(C)(C)C)ncn1-2	9.5 nM	1.37	1.6 mg/kg	64%	0.11	> 30 mg/kg	57%	Active	0.56	
C[C@@H]1CN(C(=O)N2c3cc(Cl)ccc3-n3cnc(C(=O)OC(C)(C)C)c3C2(C)C)C[C@H](C)N1	19.9 nM	0.96	0.4 mg/kg	94%	1.23		30%	Active	1.08	
Cc1ccc2c(c1)N(C(=O)N1CCN[C@@H](C)C1)Cc1c(C(=O)OC(C)(C)C)ncn1-2	17.9 nM	0.4	25 mg/kg	32%	0.59	> 30 mg/kg	55%	Active		Change in Cl- current [19]: 1.1
CC(C)(C)OC(=O)c1ncn2c1CN(C(=O)N1CCCCC1)c1ccccc1-2	1.35 nM	0	> 50 mg/kg	44%		4 mg/kg	91%			Shift [2]: 0.08; Acute electroshock activity (Mus musculus [12]): inactive
C[C@@H]1CN(C(=O)N2c3cc(Cl)ccc3-n3cnc(C(=O)OC(C)(C)C)c3C2(C)C)C[C@H](C)N1C	39.7 nM	2.6	0.6 mg/kg	84%	1.43	> 30 mg/kg	38%	Active	0.68	
Cc1ccc2c(c1)N(C(=O)N1C[C@@H](C)N[C@@H](C)C1)Cc1c(C(=O)OC(C)(C)C)ncn1-2	4.66 nM	0.3		55%	0.38	> 30 mg/kg	73%	Active	0.1	Change in Cl- current [19]: 0.84
C[C@H]1CN(C(=O)N2Cc3c(C(=O)OC(C)(C)C)ncn3-c3ccc(Cl)cc32)CCN1	6.71 nM	0.1	1.2 mg/kg	74%	0.12	> 30 mg/kg	56%	Active		Change in Cl- current [19]: 0.8
CN1CCN(C(=O)N2Cc3c(C(=O)OC(C)(C)C)ncn3-c3ccc(Cl)cc32)CC1	10.9 nM	0.98	7.4 mg/kg	29%	0.57	11 mg/kg	94%		0.44	
CN(C)C(=O)N1Cc2c(-c3noc(C4CC4)n3)ncn2-c2ccccc21 [PNU-91571]		0.68	21 mg/kg			1 mg/kg	61%			Shift [2]: 0.69; Acute electroshock activity (Mus musculus [12]): inactive

Source: ChEMBL document CHEMBL1132620, “Piperazine imidazo[1,5-a]quinoxaline ureas as high-affinity GABAA ligands of dual functionality” (J Med Chem, 1999)
